ChEMBL document CHEMBL1137710, “Synthesis and in vitro antitumor activity of new quinoxaline derivatives” (2009)

Experiments:
Format in all cases: functional
CAKI-1 = assay: Growth inhibition of human Caki1 cells after 48 hrs by sulforhodamine B assay; settings: CAKI-1, 48 h; for CC50: read-out: pLC50 (the source's name) (converted); for TGI: read-out: pTGI (converted)
Method in brief: (§1)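 NCI 60-human-tumor-cell-line panel, with compounds tested over a 5-log dose range. Values are taken from dose-response curves as log10 molar concentrations: GI50 is 50% net growth inhibition, TGI is total growth inhibition, and LC50 is 50% net cell death.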

UO-31 = assay: Growth inhibition of human UO31 cells after 48 hrs by sulforhodamine B assay; settings: UO-31, 48 h; for CC50: read-out: pLC50 (the source's name) (converted); for TGI: read-out: pTGI (converted)
Method in brief: (§2)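 Run in the NCI 60-human-tumour-cell-line panel, tested over a 5-log dose range. Dose–response curves gave three values per cell line, each as a log10 molar concentration: GI50 (50% inhibition of net cell growth), TGI (total inhibition of net growth) and LC50 (50% net cell death). The mean graph midpoint is the arithmetic mean over all lines, with insensitive lines entered at the highest concentration tested.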

K562 = assay: Growth inhibition of human K562 cells after 48 hrs by sulforhodamine B assay; settings: K562, 48 h; for TGI: read-out: pTGI (converted); method in brief: as §1
MDA-MB-435 = assay: Growth inhibition of human MDA-MB-435 cells after 48 hrs by sulforhodamine B assay; settings: MDA-MB-435, 48 h; for CC50: read-out: pLC50 (the source's name) (converted); for TGI: read-out: pTGI (converted); method in brief: as §1
HCT-116 = assay: Growth inhibition of human HCT116 cells after 48 hrs by sulforhodamine B assay; settings: HCT-116, 48 h; for TGI: read-out: pTGI (converted); method in brief: as §1
NCI-H522 = assay: Growth inhibition of human NCI-H522 cells after 48 hrs by sulforhodamine B assay; settings: NCI-H522, 48 h; for TGI: read-out: pTGI (converted); method in brief: as §1
SF-295 = assay: Growth inhibition of human SF295 cells after 48 hrs by sulforhodamine B assay; settings: SF-295, 48 h; for TGI: read-out: pTGI (converted); method in brief: as §1
OVCAR-5 = assay: Growth inhibition of human OVCAR5 cells after 48 hrs by sulforhodamine B assay; settings: OVCAR-5, 48 h; for CC50: read-out: pLC50 (the source's name) (converted); for TGI: read-out: pTGI (converted); method in brief: as §1
COLO 205 = assay: Growth inhibition of human COLO205 cells after 48 hrs by sulforhodamine B assay; settings: COLO 205, 48 h; for TGI: read-out: pTGI (converted); method in brief: as §1
OVCAR-8 = assay: Growth inhibition of human OVCAR8 cells after 48 hrs by sulforhodamine B assay; settings: OVCAR-8, 48 h; for CC50: read-out: pLC50 (the source's name) (converted); for TGI: read-out: pTGI (converted); method in brief: as §1
HL-60(TB) = assay: Growth inhibition of human HL-60(TB) cells after 48 hrs by sulforhodamine B assay; settings: HL-60, 48 h; for TGI: read-out: pTGI (converted)
Method in brief: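 Tested only on compounds active in a three-line prescreen, in the NCI 60-human-tumour-cell-line panel over a 5-log dose range. Values come from dose–response curves as log10 molar GI50, the concentration inhibiting 50% net cell growth. Log10 TGI (total growth inhibition) and log10 LC50 (50% net cell death) were derived too. Mean graph midpoints include insensitive lines at the highest concentration tested.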

TK-10 = assay: Growth inhibition of human TK10 cells after 48 hrs by sulforhodamine B assay; settings: TK-10, 48 h; for CC50: read-out: pLC50 (the source's name) (converted); for TGI: read-out: pTGI (converted); method in brief: as §2
A549 = assay: Growth inhibition of human A549 cells after 48 hrs by sulforhodamine B assay; settings: A549, 48 h; for TGI: read-out: pTGI (converted); method in brief: as §1
HOP-62 = assay: Growth inhibition of human HOP62 cells after 48 hrs by sulforhodamine B assay; settings: HOP-62, 48 h; for TGI: read-out: pTGI (converted); method in brief: as §1
UACC-257 = assay: Growth inhibition of human UACC257 cells after 48 hrs by sulforhodamine B assay; settings: UACC-257, 48 h; for CC50: read-out: pLC50 (the source's name) (converted); for TGI: read-out: pTGI (converted); method in brief: as §2
MDA-MB-231 = assay: Growth inhibition of human MDA-MB-231 cells after 48 hrs by sulforhodamine B assay; settings: MDA-MB-231, 48 h; for CC50: read-out: pLC50 (the source's name) (converted); for TGI: read-out: pTGI (converted); method in brief: as §1
SNB-19 = assay: Growth inhibition of human SNB19 cells after 48 hrs by sulforhodamine B assay; settings: SNB-19, 48 h; for TGI: read-out: pTGI (converted); method in brief: as §2
SK-OV-3 = assay: Growth inhibition of human SKOV3 cells after 48 hrs by sulforhodamine B assay; settings: SK-OV-3, 48 h; for CC50: read-out: pLC50 (the source's name) (converted); for TGI: read-out: pTGI (converted); method in brief: as §1
SW-620 = assay: Growth inhibition of human SW620 cells after 48 hrs by sulforhodamine B assay; settings: SW-620, 48 h; for CC50: read-out: pLC50 (the source's name) (converted); for TGI: read-out: pTGI (converted); method in brief: as §2
OVCAR-4 = assay: Growth inhibition of human OVCAR4 cells after 48 hrs by sulforhodamine B assay; settings: OVCAR-4, 48 h; for CC50: read-out: pLC50 (the source's name) (converted); for TGI: read-out: pTGI (converted); method in brief: as §1
NCI-H322M = assay: Growth inhibition of human NCI-H322M cells after 48 hrs by sulforhodamine B assay; settings: for TGI: read-out: pTGI (converted); method in brief: as §1
786-0 = assay: Growth inhibition of human 786-0 cells after 48 hrs by sulforhodamine B assay; settings: 786-0, 48 h; for CC50: read-out: pLC50 (the source's name) (converted); for TGI: read-out: pTGI (converted); method in brief: as §1
NCI/ADR-RES = assay: Growth inhibition of human NCI/ADR-RES cells after 48 hrs by sulforhodamine B assay; settings: for CC50: read-out: pLC50 (the source's name) (converted); for TGI: read-out: pTGI (converted); method in brief: as §1
NCI-H23 = assay: Growth inhibition of human NCI-H23 cells after 48 hrs by sulforhodamine B assay; settings: NCI-H23, 48 h; for TGI: read-out: pTGI (converted); method in brief: as §1
M14 = assay: Growth inhibition of human M14 cells after 48 hrs by sulforhodamine B assay; settings: M14, 48 h; for CC50: read-out: pLC50 (the source's name) (converted); for TGI: read-out: pTGI (converted); method in brief: as §1
U-251 = assay: Growth inhibition of human U251 cells after 48 hrs by sulforhodamine B assay; settings: U-251, 48 h; for TGI: read-out: pTGI (converted); method in brief: as §2
OVCAR-3 = assay: Growth inhibition of human OVCAR-3 cells after 48 hrs by sulforhodamine B assay; settings: OVCAR-3, 48 h; for CC50: read-out: pLC50 (the source's name) (converted); for TGI: read-out: pTGI (converted); method in brief: as §1
[1] = Growth inhibition of human […] cells after 48 hrs by sulforhodamine B assay; settings: for TGI: read-out: pTGI (converted); method in brief: as §1

## COc1cc(OC)cc(Oc2nc3cc(N)cc(N)c3nc2-c2ccccc2)c1
CAKI-1
  GI50: 16.2 µM
  CC50: 79.4 µM
  TGI: 36.3 µM
UO-31
  GI50: 11.5 µM
  CC50: 72.4 µM
  TGI: 28.8 µM
K562
  GI50: 3.8 µM
  TGI: 32.4 µM
MDA-MB-435
  GI50: 0.389 µM
  CC50: 5.01 µM
  TGI: 1.82 µM
HCT-116
  GI50: 2.34 µM
  TGI: 10 µM
NCI-H522
  GI50: 0.891 µM
  TGI: 4.27 µM
SF-295
  GI50: 2.19 µM
  TGI: 8.51 µM
OVCAR-5
  GI50: 3.24 µM
  CC50: 40.7 µM
  TGI: 16.2 µM
COLO 205
  GI50: 10.7 µM
  TGI: 22.4 µM
OVCAR-8
  GI50: 2.88 µM
  CC50: 50.1 µM
  TGI: 16.2 µM
HL-60(TB)
  GI50: 3.09 µM
  TGI: 25.7 µM
TK-10
  GI50: 28.2 µM
  CC50: > 100 µM
  TGI: 57.5 µM
A549
  GI50: 2.88 µM
  TGI: 13.2 µM
HOP-62
  GI50: 2.14 µM
  TGI: 12.9 µM
UACC-257
  GI50: 2.19 µM
  CC50: 37.2 µM
  TGI: 12.3 µM
MDA-MB-231
  GI50: 3.98 µM
  CC50: 87.1 µM
  TGI: 21.9 µM
SNB-19
  GI50: 2.51 µM
  TGI: 12.6 µM
SK-OV-3
  GI50: 3.47 µM
  CC50: 69.2 µM
  TGI: 16.2 µM
SW-620
  GI50: 2.24 µM
  CC50: 31.6 µM
  TGI: 10.2 µM
OVCAR-4
  GI50: 2.88 µM
  CC50: 58.9 µM
  TGI: 16.2 µM
NCI-H322M
  GI50: 2.24 µM
  TGI: 15.1 µM
786-0
  GI50: 15.1 µM
  CC50: > 100 µM
  TGI: 41.7 µM
NCI/ADR-RES
  GI50: 1.12 µM
  CC50: 18.2 µM
  TGI: 3.89 µM
NCI-H23
  GI50: 1.7 µM
  TGI: 12.6 µM
M14
  GI50: 1.58 µM
  CC50: 28.8 µM
  TGI: 7.76 µM
U-251
  GI50: 2.63 µM
  TGI: 10.7 µM
OVCAR-3
  GI50: 2.24 µM
  CC50: 55 µM
  TGI: 8.71 µM
[1]
  GI50: 2.88 µM
  TGI: 8.51 µM

## Nc1cc(N)c2nc(-c3ccccc3)c(NCc3ccc(F)cc3)nc2c1
CAKI-1
  GI50: 15.1 µM
  CC50: 89.1 µM
  TGI: 37.2 µM
UO-31
  GI50: 3.8 µM
  CC50: > 100 µM
  TGI: > 100 µM
K562
  GI50: 4.37 µM
  LC50: > 100 µM
  TGI: > 100 µM
MDA-MB-435
  GI50: 2 µM
  CC50: 6.92 µM
  TGI: 3.72 µM
HCT-116
  GI50: 12.9 µM
  LC50 (concentration causing 50% net cell death): > 100 µM
  TGI: > 100 µM
NCI-H522
  GI50: > 100 µM
  LC50: > 100 µM
  TGI: > 100 µM
SF-295
  GI50: 3.47 µM
  LC50 (50% net cell kill): 64.6 µM
  TGI: 13.5 µM
OVCAR-5
  GI50: 2.63 µM
  CC50: > 100 µM
  TGI: 7.59 µM
COLO 205
  GI50: 2.51 µM
  LC50 (50% net cell kill): > 100 µM
  TGI: 6.17 µM
OVCAR-8
  GI50: 2.63 µM
  CC50: 21.9 µM
  TGI: 6.03 µM
HL-60(TB)
  GI50: 3.89 µM
  LC50: > 100 µM
  TGI: > 100 µM
TK-10
  GI50: 5.89 µM
  CC50: 53.7 µM
  TGI: 20 µM
A549
  GI50: 17.8 µM
  LC50: 69.2 µM
  TGI: 34.7 µM
HOP-62
  GI50: 38.9 µM
  LC50: > 100 µM
  TGI: > 100 µM
UACC-257
  GI50: 2.04 µM
  CC50: 8.91 µM
  TGI: 4.27 µM
MDA-MB-231
  GI50: 2.14 µM
  CC50: 19.5 µM
  TGI: 5.13 µM
SNB-19
  GI50: 6.61 µM
  LC50: 52.5 µM
  TGI: 20 µM
SK-OV-3
  GI50: 12.9 µM
  CC50: 53.7 µM
  TGI: 26.3 µM
SW-620
  GI50: 2.19 µM
  CC50: > 100 µM
  TGI: 9.55 µM
OVCAR-4
  GI50: 1.7 µM
  CC50: 60.3 µM
  TGI: 8.13 µM
NCI-H322M
  GI50: 3.47 µM
  LC50: 40.7 µM
  TGI: 11.5 µM
786-0
  GI50: 23.4 µM
  CC50: > 100 µM
  TGI: 61.7 µM
NCI/ADR-RES
  GI50: 2.45 µM
  CC50: 28.2 µM
  TGI: 5.75 µM
NCI-H23
  GI50: 2.4 µM
  LC50 (50% net cell kill concentration): 8.91 µM
  TGI: 4.57 µM
M14
  GI50: 23.4 µM
  CC50: > 100 µM
  TGI: 56.2 µM
U-251
  GI50: 1.58 µM
  LC50 (50% net cell kill): 6.31 µM
  TGI: 3.16 µM
OVCAR-3
  GI50: 2.4 µM
  CC50: > 100 µM
  TGI: 6.46 µM
[1]
  GI50: 2.51 µM
  LC50: > 100 µM
  TGI: 6.31 µM
